Measured values published in ChEMBL document CHEMBL1821702, “8,8-Dimethyldihydroberberine with improved bioavailability and oral efficacy on obese and diabetic mouse models” (Bioorg Med Chem, 2010).
Activity calls are given as the source filed them. The calls are words filed in the database; no cut-off is given here.

What was measured:
Mus musculus [1] = assay: Antiobese activity in high fat diet-fed C57BL/6J mouse assessed as decrease in plasma triglyceride level at 15 mg/kg/day, po for 6 weeks; type: functional; design: scale not given: the % may be the effect or the level left
Outline: (§1)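 DIO male C57BL/6J mice received daily oral dosing in cellulose/lactose vehicle for 6 weeks and were killed after the final dose. Plasma and liver triglycerides were measured by triglyceride assay kit, and fat depots were weighed.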

L6 [2] = assay: Increase in glucose uptake in rat differentiated L6 myotubes at 20 uM after 1 hr; type: functional
Outline: (§2)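 Fully differentiated L6 myotubes were serum-starved 2 h, then treated with compound for 15 min to 2 h (dose series at 1 h). Glucose uptake was measured relative to DMSO control. Mean of three independent experiments ± SE.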

L6 [3] = assay: Increase in glucose uptake in rat differentiated L6 myotubes after 1 hr; type: functional, cell-based; outline: as §2
Mus musculus [4] = assay: Toxicity in C57BLKS/J-db/db mouse assessed as change in fat to body weight ratio at 50 mg/kg/day, po for 6 weeks; type: organism-based; design: route oral; details: in vivo, 1008 h
Outline: (§3)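 db/db mice (half male, half female) were dosed by oral gavage daily for 6 weeks in 0.5% microcrystalline cellulose/1.6% lactose vehicle. Body weight and food intake were recorded daily. Mice were killed after the final dose, and liver and fat depots were weighed and expressed relative to body weight.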

Mus musculus [5] = assay: Antidiabetic activity in C57BLKS/J-db/db mouse assessed as alleviation of glucose tolerance at 50 mg/kg/day, po for 3 weeks measured after 15 mins by intraperitoneal glucose tolerance test; type: functional, organism-based
Outline: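 Male and female C57BLKS/J-db/db mice, randomized at 6 weeks of age by body weight and fed glucose, were gavaged once daily in vehicle (0.5% microcrystalline cellulose, 1.6% lactose). For ipGTT, D-glucose was given at 2 g/kg ip, and blood glucose was read by glucometer at 0, 15, 30, 60, 90 and 120 min.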

Mus musculus [6] = assay: Toxicity in high fat diet-fed C57BL/6J mouse assessed as change in food intake at 15 mg/kg/day, po for 6 weeks; type: organism-based; design: route oral; details: in vivo, 1008 h
Outline: (§4)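 Male C57BL/6J mice (purchased at 6 weeks of age) fed 60 kcal% fat diet for 8 weeks, then randomized by body weight and fed glucose. Dosed orally once daily for 6 weeks in vehicle of 0.5% microcrystalline cellulose plus 1.6% lactose. Groups: high-fat vehicle, metformin 250 mg/kg positive control, chow-fed vehicle. Body weight and food intake recorded daily.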

Mus musculus [7] = assay: Antidiabetic activity in C57BLKS/J-db/db mouse assessed as decrease in fed blood glucose level at 50 mg/kg/day, po for 4 weeks; type: functional; design: scale not given: the % may be the effect or the level left
Mus musculus [8] = assay: Toxicity in high fat diet-fed C57BL/6J mouse assessed as change in body weight at 15 mg/kg/day, po for 6 weeks; type: organism-based; design: route oral; details: in vivo, 1008 h; outline: as §4
[9] = Stability in acidic buffer at pH 2 after 6 hrs by HPLC; type: physicochemical; details: buffer, pH 2, 6 h
Outline: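 A 0.5 mg/mL solution in acetonitrile was adjusted to pH 2 with H3PO4 and analyzed over 6 h by HPLC. Conditions: C18 column at 25 °C, 58% acetonitrile in 0.05 mol/L KH2PO4/0.005 mol/L SDS, 1 mL/min, detection at 320 nm.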

Rattus norvegicus [10] = species: Rattus norvegicus; assay: Induction of AMPK phosphorylation in 2 hrs serum starved rat differentiated L6 myotubes after 1 hr
Outline: (§5)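 Fully differentiated L6 myotubes were serum-starved 2 h, then treated 1 h across a dose series. Phospho-AMPK (Thr172) and phospho-ACC (Ser79) were detected by Western blot. Three independent experiments.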

Mus musculus [11] = assay: Antidiabetic activity in high fat diet-fed C57BL/6J mouse assessed as alleviation of insulin resistance at 15 mg/kg/day, po for 4 weeks measured after 90 mins by insulin tolerance test; type: functional, organism-based
Outline: (§6)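 Male C57BL/6J mice were fed a 60 kcal% fat diet for 8 weeks, randomized, then gavaged daily in 0.5% microcrystalline cellulose/1.6% lactose vehicle. ITT was run at 4 weeks: 6 h fast, insulin 0.75 U/kg ip, blood glucose at 0, 15, 30, 60, 90 and 120 min. Mean ± SE, n = 5–8.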

Rattus norvegicus [12] = species: Rattus norvegicus; assay: Induction of AMPK-dependent ACC phosphorylation in 2 hrs serum starved rat differentiated L6 myotubes after 1 hr; outline: as §5
L6 [13] = assay: Increase in glucose uptake in rat differentiated L6 myotubes after 2 hrs; type: functional; outline: as §2
Mus musculus [14] = assay: Antiobese activity in high fat diet-fed C57BL/6J mouse assessed as decrease in liver triglyceride level at 15 mg/kg/day, po for 6 weeks; type: functional; design: scale not given: the % may be the effect or the level left; outline: as §1
L6 [15] = assay: Increase in glucose uptake in rat differentiated L6 myotubes at 20 uM in presence of 10 nM AMPK inhibitor compound C; type: functional, cell-based
Mus musculus [16] = assay: Antidiabetic activity in high fat diet-fed C57BL/6J mouse assessed as increase in glucose tolerance at 15 mg/kg/day, po for 4 weeks measured after 30 mins by intraperitoneal glucose tolerance test; type: functional, organism-based
Outline: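 High-fat-diet (60 kcal%, 8 weeks) male C57BL/6J mice were randomized by body weight and fed glucose, then dosed orally once daily in cellulose/lactose vehicle. ipGTT was done at 4 weeks: D-glucose 2 g/kg ip, glucometer readings at 0, 15, 30, 60, 90 and 120 min. n = 5–8.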

Mus musculus [17] = assay: Antiobese activity in high fat diet-fed C57BL/6J mouse assessed as decrease in subcutaneous fat at 15 mg/kg/day, po for 6 weeks; type: functional; design: scale not given: the % may be the effect or the level left; outline: as §1
[18] = Cmax in 12 hrs fasting Sprague-Dawley rat at 10 mg/kg, po; type: ADME, organism-based; design: dose 10 mg/kg, route oral; details: in vivo
Outline: (§7)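 Male Sprague–Dawley rats were fasted 12 h and gavaged at 10 mg/kg. Blood was taken retro-orbitally into heparin tubes from pre-dose to 24 h. Plasma levels of parent and of berberine/dihydroberberine were measured by LC–MS/MS.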

[19] = Aqueous solubility of compound in distilled water; type: physicochemical
Outline: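 Excess solid was suspended in distilled water and stirred 24 h at 25 ± 0.5 °C. The suspension was filtered, and dissolved concentration was measured by HPLC.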

Mus musculus [20] = assay: Antidiabetic activity in high fat diet-fed C57BL/6J mouse assessed as alleviation of insulin resistance at 15 mg/kg/day, po for 4 weeks measured after 60 mins by insulin tolerance test; type: functional, organism-based; outline: as §6
[21] = Oral bioavailability in 12 hrs fasting Sprague-Dawley rat at 10 mg/kg; type: ADME, organism-based; details: in vivo; outline: as §7
L6 [22] = assay: Increase in glucose uptake in rat differentiated L6 myotubes after 1 hr relative to untreated control; type: functional; outline: as §2
Mus musculus [23] = assay: Antidiabetic activity in C57BLKS/J-db/db mouse assessed as decrease in fed blood glucose level at 50 mg/kg/day, po for 3 weeks; type: functional; design: scale not given: the % may be the effect or the level left
Mus musculus [24] = assay: Antidiabetic activity in C57BLKS/J-db/db mouse assessed as reduction of fasting blood glucose level at 50 mg/kg/day, po for 4 weeks; type: functional; design: scale not given: the % may be the effect or the level left
Mus musculus [25] = assay: Antidiabetic activity in C57BLKS/J-db/db mouse assessed as decrease in area under curve at 50 mg/kg/day, po for 4 weeks by insulin tolerance test; type: functional; design: scale not given: the % may be the effect or the level left
Mus musculus [26] = assay: Antidiabetic activity in high fat diet-fed C57BL/6J mouse assessed as decrease in plasma insulin level at 15 mg/kg/day, po for 4 weeks; type: functional; design: scale not given: the % may be the effect or the level left
Outline: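 DIO male C57BL/6J mice (60 kcal% fat diet for 8 weeks) were gavaged daily in 0.5% microcrystalline cellulose/1.6% lactose vehicle. Plasma insulin was determined by ELISA after 4 weeks of treatment. Mean ± SE, n = 5–8.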

Mus musculus [27] = assay: Toxicity in C57BLKS/J-db/db mouse assessed as change in liver to body weight ratio at 50 mg/kg/day, po for 6 weeks; type: organism-based; design: route oral; details: in vivo, 1008 h; outline: as §3

SMILES: COc1ccc2c(c1OC)C(C)(C)[N+]1=C(C2)c2cc3c(cc2CC1)OCO3.[Cl-] [8,8-dimethyldihydroberberine]
- Activity (Mus musculus [1]): 26%
- Activity (L6 [2]): 67%
- Activity (L6 [3]): Dose-dependent effect
- Activity (Mus musculus [4]): Non-toxic
- Activity (Mus musculus [5]): Active
- Activity (Mus musculus [6]): Non-toxic
- Activity (Mus musculus [7]): 40%
- Activity (Mus musculus [8]): Non-toxic
- Stability [9]: Stable
- Activity (Rattus norvegicus [10]): Dose-dependent effect
- Activity (Mus musculus [11]): Active
- Activity (Rattus norvegicus [12]): Dose-dependent effect
- Activity (L6 [13]): 84%
- Activity (Mus musculus [14]): 36%
- Activity (L6 [15]): inactive
- Activity (Mus musculus [16]): Active
- Activity (Mus musculus [17]): 36%
- Cmax [18]: 17.8 ng/mL
- solubility [19]: 81 mg/mL
- Activity (Mus musculus [20]): Active
- bioavailability [21]: 10%
- Activity (L6 [22]): 37%
- Activity (Mus musculus [23]): 24%
- Activity (Mus musculus [24]): 24%
- Activity (Mus musculus [25]): 28%
- Activity (Mus musculus [26]): 45%
- Activity (Mus musculus [27]): Non-toxic
